{"source": "ChEMBL document CHEMBL3124872", "about": "“Discovery and early development of TMC647055, a non-nucleoside inhibitor of the hepatitis C virus NS5B polymerase” (J Med Chem, 2014)", "key": {"[1]": {"system": "Hepatitis C virus", "assay": "Antiviral activity against wild-type Hepatitis C virus Con 1b infected in human HuH7 by transient replicon assay", "format": "functional, organism-based, Hepacivirus hominis", "conditions": "isolate Con1, Huh-7"}, "[2]": {"system": "Homo sapiens", "assay": "Toxicity in HCV genotype 1-infected patient assessed as grade-4 adverse events at 500 to 1000 mg, po bid for 5 days followed by morning dose on day 6", "format": "organism-based", "conditions": "in vivo, 120 h", "in_short": "(§1)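 HCV genotype 1-infected patients given oral b.i.d. doses of 500 or 1000 mg for 5 days plus a morning dose on day 6, in hydroxypropyl-β-cyclodextrin vehicle; adverse events with grading, laboratory parameters, vital signs, food consumption, appetite and ECG monitored.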"}, "[3]": {"system": "Homo sapiens", "assay": "Toxicity in HCV genotype 1-infected patient assessed as grade-3 adverse events at 500 to 1000 mg, po bid for 5 days followed by morning dose on day 6", "format": "organism-based", "conditions": "in vivo, 120 h", "in_short": "as §1"}, "[4]": {"assay": "Cytotoxicity against human HuH7 cells", "format": "cell-based, Huh-7"}, "[5]": {"system": "Hepatitis C virus", "assay": "Antiviral activity against Hepatitis C virus harboring […] D168V mutant infected in human HuH7 by luciferase reporter gene assay", "format": "functional, organism-based", "conditions": "Hepacivirus hominis; Huh-7"}, "[6]": {"system": "Homo sapiens", "assay": "Toxicity in human assessed as grade-4 adverse events at 300 to 1250 mg, po bid for 5 days followed by morning dose on day 6", "format": "organism-based", "conditions": "in vivo, 120 h", "in_short": "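Oral b.i.d. dosing for 5 days plus a single morning dose on day 6, in a hydroxypropyl-β-cyclodextrin vehicle. Healthy volunteers received 300, 1000 or 1250 mg; HCV genotype 1-infected patients received 500 or 1000 mg. Monitoring covered adverse events graded by severity, laboratory parameters, vital signs, food consumption, appetite and ECG.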"}, "[7]": {"assay": "Cytotoxicity against human MT4 cells", "format": "cell-based"}, "[8]": {"assay": "Binding affinity to His6-tagged Hepatitis C virus Con 1b NS5B delta21 RNA dependent RNA polymerase expressed in Escherichia coli Rosetta 2 (DE3) by surface plasmon resonance analysis", "parameters": "species or system Hepatitis C virus (isolate Con1)", "in_short": "(§2)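 Surface plasmon resonance binding to NS5B polymerase of the stated genotype; association and dissociation rate constants measured, from which Kd and residence half-life were derived; median Kd reported.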"}, "[9]": {"system": "Homo sapiens", "assay": "Drug metabolism in human assessed as CYP3A4-induced 4-beta-hydroxycholesterol level at 300 to 1250 mg, po bid for 5 days followed by morning dose on day 6", "format": "ADME, organism-based", "conditions": "in vivo, 120 h", "in_short": "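Healthy volunteers given oral b.i.d. doses of 300, 1000 or 1250 mg for 5 days plus a morning dose on day 6, in hydroxypropyl-β-cyclodextrin vehicle; adverse events, laboratory parameters, vital signs, food consumption, appetite, ECG and plasma 4-β-hydroxycholesterol (CYP3A4 induction marker) monitored.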"}, "[10]": {"assay": "Binding affinity to Hepatitis C virus genotype 1a NS5B by surface plasmon resonance analysis", "parameters": "species or system Hepatitis C virus subtype 1a", "in_short": "as §2"}}, "note": "Calls of active or inactive are those of the source. No cut-off for these calls is given here.", "data": [{"smiles": "COc1ccc2c(c1)C=C1Cn3c-2c(C2CCCCC2)c2ccc(cc23)C(=O)NS(=O)(=O)N(C)CCOCCN(C)C1=O", "note": "[TMC-647055]", "values": [{"measurement": "EC50", "setting": "[1]", "value": 0.051, "unit": "µM"}, {"measurement": "Activity", "setting": "[2]", "value": "Non-toxic"}, {"measurement": "Activity", "setting": "[3]", "value": "Non-toxic"}, {"measurement": "CC50", "setting": "[4]", "value": 42.1, "unit": "µM"}, {"measurement": "Activity", "setting": "[5]", "value": "Active"}, {"measurement": "Activity", "setting": "[6]", "value": "Non-toxic"}, {"measurement": "CC50", "setting": "[7]", "value": 28.9, "unit": "µM"}, {"measurement": "Kd", "setting": "[8]", "value": 0.0041, "unit": "µM"}, {"measurement": "Drug metabolism", "setting": "[9]", "value": "Active"}, {"measurement": "Kd", "setting": "[10]", "value": 0.0073, "unit": "µM"}]}]}
